These results are taken from publication PMC6133219 (Anti-Cancer Drugs, 2018).

Broadly, the MTD is the largest dose that counted as tolerated. The low end stands for a narrow tolerated range, the high end for a wide tolerated range. Usually half-life stands for how long it takes for the measured level to halve. Read a high half-life as slow decline.

The test system of data set [1] is RenCa tumors. The data set is described as follows: RenCa syngeneic renal carcinoma model in Balb/c mice. The format is in vivo, mouse. Conditions: within the first 18 days of treatment. A digest of the protocol: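 Balb/c mice (6–8 weeks) were injected with 2.5×10^5 RenCa cells in the left lower flank, then randomized at 100–150 mm3 (n=7/group). On day 1 they got a single iv dose of test compound (14 mg/kg) or cremophor EL:ethanol:saline vehicle. From 4 days later, they received biweekly ip anti-CTLA-4 (9H10) or rat IgG2a isotype (2A3) at 10 mg/kg for 2 weeks. Individual tumor volumes were measured 2–3 times weekly.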

The test system of data set [2] is MDA-MB-231-LM2 lung metastases. The data set is described as follows: MDA-MB-231-LM2 lung metastases model in SCID-beige mice. The format is in vivo, mouse. The note with it: for antitumor effect: MDA-MB-231-LM2, DZ-2384 0.5, 1.5, 4.5 mg/kg, docetaxel 2, 4 mg/kg. A digest of the protocol:
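Female SCID-beige mice (6–8 weeks) received 2.5×10^5 MDA-MB-231-LM2 cells via lateral tail vein. About 2 weeks later, mice with confirmed lung metastases were randomized by bioluminescent burden. They then got four biweekly iv injections in cremophor EL:ethanol:saline (5:5:90). Weekly imaging used D-luciferin 150 mg/kg ip. Survival was analysed by Kaplan–Meier log-rank; body weight was measured 2–3 times weekly.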

Data set [3] deals with GCRC-1945 PDX. As to the kind of experiment: Orthotopic TNBC PDX GCRC-1945 model in NSG mice. The data set is classed as in vivo, mouse. The note with it: for median survival: GCRC-1945 at MED (DZ-2384 1.25 mg/kg, paclitaxel 10 mg/kg), vehicle 36 days. A digest of the protocol: (§1)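 PDX tumor fragments (1–1.5 mm3) were implanted into the left fat pad of female NSG mice (6–8 weeks), passaged ≤8 times. Mice were randomized at 100–250 mm3 and treated iv once weekly for 4 weeks, with doses set as fractions of each agent's MTD. Caliper volume was calculated as 4/3π[(a/2)×(b/2)^2]. Kaplan–Meier log-rank and Student's t-test were used.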

Data set [4] deals with GCRC-1945. The data set is described as follows: Brain metastatic tumor model, intracranial GCRC-1945 in NSG mice. The data set is classed as in vivo, mouse. Conditions: for body weight loss: GCRC-1945 brain model, DZ-2384 10 mg/kg, paclitaxel 40 mg/kg. A digest of the protocol: (§2)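 Cells were implanted intracranially into the right frontal lobe of female NSG mice (6–8 weeks): MDA-MB-231-BrM2 at 7.5×10^4 cells, or luciferase-expressing GCRC-1945 at 1×10^5 cells. Mice were randomized by bioluminescent tumor burden, then dosed iv biweekly for 2 weeks in cremophor EL:ethanol:saline (5:5:90). Imaging was weekly (D-luciferin 150 mg/kg ip, 10 min prior; photon flux). Survival was analysed by Kaplan–Meier log-rank and weights tracked.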

Data set [5] is described as follows: Maximum tolerated dose in nontumor bearing NSG mice. The data set is classed as in vivo, mouse. A digest of the protocol: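 Each compound was given to four mice of the relevant strain as four biweekly iv injections. General condition was checked at least three times weekly. Endpoints were >20% weight loss for more than three consecutive days, death, or severe distress. Weights, clinical signs and survival were recorded until 1 week after the last dose.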

The format of data set [6] is in vivo, mouse. A digest of the protocol: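 Female NSG mice bearing MDA-MB-231-BrM2 mammary fat pad tumors received a single iv bolus of 10 or 40 mg/kg, depending on compound, in cremophor:ethanol:saline (5:5:90); n=4 per time point. Sampling was at 0–24 h. Plasma was taken, then mice were perfused with 20 ml saline via the left ventricle before brain, heart, lung and tumor harvest. Homogenates were measured by LC–MS/MS; tissue/plasma AUC0–∞ ratios were calculated.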

Data set [7] concerns MDA-MB-231-BrM2. The data set is described as follows: Brain metastatic tumor model, intracranial MDA-MB-231-BrM2 in NSG mice. The note with it: for body weight loss: MDA-MB-231-BrM2 brain model, DZ-2384 10 mg/kg, paclitaxel 40 mg/kg. The format is in vivo, mouse. The essentials: as §2
For data set [8] the following is noted: cited from earlier work.
The subject of data set [9] is GCRC-2076 PDX. As to the kind of experiment: Orthotopic TNBC PDX GCRC-2076. Conditions: for median survival: GCRC-2076 at 0.5x MTD, vehicle 30 days. The format is in vivo, mouse. The essentials:
as §1

For data set [10] the following is noted: patients receiving docetaxel 100 mg/m^2 for TNBC; cited from earlier work.

The structures appear in SMILES notation.

On to `CC(C)[C@H](O)C(=O)N[C@H]1Cc2ccc3c(c2)[C@]2(C4=C(c5nc(CO)co5)N=C(O4)[C@H](C(C)(C)C)NC1=O)c1cc(F)ccc1N[C@@H]2O3` [DZ-2384], for which, in data set [1], the “effect on tumor volume relative to vehicle control” value is “modest effects on tumor volume”. Also, the “tumor free mice (bioimaging)” value in data set [2] (MDA-MB-231-LM2, 4.5 mg/kg, 5 months after treatment initiation) is on record as “four of nine”. In addition, the median survival result in data set [2] (MDA-MB-231-LM2, 4.5 mg/kg, vehicle 37 days) was “more than 150 days”; in [3], 71 days; in data set [9], 88 days. The antitumor effect entry in [2] was “profound antitumor effect at all doses tested”. The antitumor efficacy result in [3] (GCRC-1945, 0.125x and 0.25x MTD) is recorded as “more effective than paclitaxel”; in data set [3] (GCRC-1945, 0.5x MTD), “equally effective”; in [9] (GCRC-2076, 0.25x and 0.5x MTD) it was “more effective than paclitaxel”. For the same compound, the body weight loss entry in [4] and in [7] was “less than 10%” throughout. For the same compound, the “efficacy (tumor burden, median survival vs vehicle)” value is “efficacious” in data set [4] (intracranial GCRC-1945, MTD, iv biweekly for 2 weeks) and “efficacious” in data set [7] (intracranial MDA-MB-231-BrM2, MTD, iv biweekly for 2 weeks). In addition, the “maximum tolerated dose (MTD)” value in data set [5] (nontumor bearing NSG mice, iv biweekly for 2 weeks) amounted to 10 mg/kg. Further, the “proportion that accumulates in the brain relative to plasma exposure” value in data set [6] (AUC ratio brain/plasma, single iv dose at MTD, NSG mice) came to 15%. Also, the “accumulation in tumor tissue relative to plasma” value in data set [6] (AUC ratio tumor/plasma, single iv dose at MTD, NSG mice) was 18 fold. Besides, in [6] (single iv dose at MTD, NSG mice), the “maximum concentration (Cmax) ratio in tumor relative to plasma” value is listed as 1.3. For the same compound, the “effects on peripheral nerves” value in [8] (rat model of peripheral neuropathy, effective levels) is given as “no detrimental effects on peripheral nerves”.

Take `CC(=O)O[C@@]12CO[C@@H]1C[C@H](O)[C@@]1(C)C(=O)[C@H](O)C3=C(C)[C@@H](OC(=O)[C@H](O)[C@@H](NC(=O)OC(C)(C)C)c4ccccc4)C[C@@](O)([C@@H](OC(=O)c4ccccc4)[C@H]21)C3(C)C` [docetaxel, reference compound]: the exposure in patients in data set [10] is 4810 to 5200 ng·h/mL. Besides, the antitumor effect entry in [2] is on record as “effective at only the 4 mg/kg dose”. Moreover, the weight loss result in [2] (MDA-MB-231-LM2 model, 4 mg/kg docetaxel (MED)) is “more than 10%”. Further, the “loss in digital and caudal nerve conduction velocity” value in data set [8] (rat, docetaxel 10 mg/kg (lowest dose tested)) is 12–23%.

For `CC(=O)O[C@H]1C(=O)[C@@]2(C)[C@H]([C@H](OC(=O)c3ccccc3)[C@]3(O)C[C@H](OC(=O)[C@H](O)[C@@H](NC(=O)c4ccccc4)c4ccccc4)C(C)=C1C3(C)C)[C@]1(OC(C)=O)CO[C@@H]1C[C@@H]2O` [paclitaxel, reference compound], the antitumor efficacy entry in data set [3] (GCRC-1945, 0.5x MTD) is “equally effective”; in data set [9] (GCRC-2076, 0.25x MTD) it was “not effective”. The median survival was 53 days in data set [3] and 69 days in data set [9]. In addition, the body weight loss result in data set [4] and in data set [7] was “less than 10%” each time. Moreover, the maximum tolerated dose (MTD) at 2 weeks in data set [5] (NSG, mouse, in vivo, iv) was determined as 40 mg/kg. In [6] (female, NSG, mouse, tumor, iv, 40 mg/kg), the half-life was 19.1 h.
